What all share (assay type): functional
In assay [1] the test system is Mus musculus. Nature of the assay: Antiexploratory activity (EXPL) of mice determined by an antimex activity meter, 10 mg/kg of dose was administered perorally; No inhibition. To be noted: route oral.
Assay [2] concerns Canis familiaris. The assay can be described thus: Inhibition of apomorphine induced emesis in dogs at 1 mg/kg of dose. As to conditions: Canis lupus familiaris. The procedure, abridged: (§1)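 Beagle dogs (10-15 kg), groups of three, given compound po in a gelatin capsule; 2 h later apomorphine hydrochloride 0.3 mg/kg sc. Vomiting counted for 1 h; mean inhibition as percent of control. ED50 is the dose giving 50% inhibition of emesis, by Litchfield-Wilcoxon.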

Assay [3] concerns Mus musculus. The assay can be described thus: Antiexploratory activity (EXPL) of mice determined by an antimex activity meter, 50 mg/kg of dose was administered perorally; Moderate inhibition (51-71%). As to conditions: route oral.
In assay [4] the test system is Mus musculus. Nature of the assay: (§2) 3,4 -Dihydroxy phenylacetic acid (DOPAC) levels in mouse brain at 10 mg/kg dose. Put shortly:
(§3)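 Male Std-ddY mice, 20-25 g, dosed orally with compound in 0.5% aqueous tragacanth. DOPAC was measured fluorometrically after purification by column chromatography on Sephadex G-10 and QAE-Sephadex. Brains from five mice per compound were pooled for each determination.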

Assay [5] has as its system Mus musculus. Nature of the assay: Exploratory activity of mice determined by an antimex activity meter, 10 mg/kg of dose was administered perorally. To be noted: route oral.
The subject of assay [6] is Mus musculus. Nature of the assay: Exploratory activity of mice determined by an antimex activity meter, 50 mg/kg of dose was administered perorally. To be noted: Mus musculus, po. The procedure, abridged:
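Male Std-ddY mice (20-25 g), five per dose; compound in 0.5% aqueous tragacanth given orally. Two hours later each mouse placed in an Animex activity meter cage and locomotor activity counted for 3 min. Mean suppression expressed as percent inhibition of control; ED50 by Litchfield-Wilcoxon.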

Assay [7] relates to Mus musculus. The assay can be described thus: The homovanillic acid (HVA) levels in mouse brain at 10 mg/kg of dose. The procedure, abridged:
(§4)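 Mice dosed orally in 0.5% aqueous tragacanth; brains of five mice per compound pooled. Homovanillic acid measured in brain extracts and reported as brain level.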

Assay [8] relates to Mus musculus. The assay can be described thus: (§5) 3,4 -Dihydroxy phenylacetic acid (DOPAC) levels in mouse brain at 50 mg/kg dose. Put shortly:
as §3

For assay [9], the system named is Mus musculus. The assay can be described thus: The homovanillic acid (HVA) levels in mouse brain at 50 mg/kg of dose. The procedure, abridged: as §4
Assay [10] has as its system Mus musculus. Nature of the assay: Antiexploratory activity (EXPL) of mice determined by an antimex activity meter, 50 mg/kg of dose was administered perorally; No inhibition. To be noted: route oral.
For assay [11], the system named is Mus musculus. Nature of the assay: Antimaximal electroshock seizure (MES) activity in mice after peroral administration of 100 mg/kg of compound; 0/5. As to conditions: route oral. In general terms: Protection in the maximal electroshock model is a classic sign of anticonvulsant action.
Assay [12] has as its system Mus musculus. Nature of the assay: Antireserpine activity (RES) of mice after peroral administration of mg/kg of compound; Slight inhibition (31-50%).
Assay [13] deals with Mus musculus. Nature of the assay: Antitremorine activity(TRM) of mice after peroral administration of 50 mg/kg of compound; No inhibition. As to conditions: route oral.
Assay [14] has as its system Mus musculus. The assay can be described thus: Antireserpine activity (RES) of mice after peroral administration of 100 mg/kg of compound; No inhibition. To be noted: route oral.
In assay [15] the test system is Mus musculus. The assay can be described thus: Concentration of compound that causes catalepsy in the mice when administered perorally. To be noted: po. The procedure, abridged:
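Male Std-ddY mice were dosed orally, vehicle 0.5% aqueous tragacanth. At 2 h, forepaws were placed on a rod 4.5 cm high. Failure to remove the paws within 30 s in three successive trials was scored cataleptic. ED50 was the dose giving catalepsy in 50% of mice (Litchfield-Wilcoxon).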

The test system of assay [16] is Mus musculus. The assay can be described thus: Inhibition of conditioned avoidance response in mice when administered perorally. As to conditions: po. The procedure, abridged: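 One-way active avoidance in male Std-ddY mice in a dark/light two-compartment box. Mice trained to move to the lit side on a warning stimulus to escape floor shock; groups of 10 avoiding at >80% in 10 trials. Compound po in 0.5% tragacanth. ED50 is the dose halving avoidance rate (Litchfield-Wilcoxon).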

Assay [17] has as its system Mus musculus. Nature of the assay: Antiexploratory activity (EXPL) of mice determined by an antimex activity meter, 10 mg/kg of dose was administered perorally. As to conditions: route oral. Put shortly:
(§6)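 Male Std-ddY mice (20-25 g), five per dose, given compound orally in 0.5% aqueous tragacanth. Two hours later each mouse was placed in the activity-meter cage and locomotor activity was counted for 3 min. Suppression is expressed as percent inhibition of control. ED50 (dose giving 50% inhibition) calculated by Litchfield-Wilcoxon.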

For assay [18], the system named is Mus musculus. The assay can be described thus: Concentration of compound that causes ptosis in the mice when administered perorally. To be noted: po. The procedure, abridged:
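Five male Std-ddY mice per group were dosed orally in 0.5% aqueous tragacanth. At 2 h, eyelid closure was scored macroscopically (8 open to 0 fully closed). Group mean scores formed a dose-response curve. ED50 was the dose reducing the mean score to 50%.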

The subject of assay [19] is Mus musculus. The assay is described as §2. Put shortly: (§7)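 Male Std-ddY mice (20-25 g) dosed orally with compound dissolved or suspended in 0.5% aqueous tragacanth. DOPAC measured fluorometrically after purification by column chromatography on Sephadex G-10 and QAE-Sephadex. Brains from five mice per compound pooled for the determination.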
The source holds these as a separate data set.

Assay [20] relates to Mus musculus. The description is as §5. Put shortly:
as §7
This is another data set of the same source.

The next assay has as its system Rattus norvegicus. Nature of the assay: Inhibition of self stimulation response in rats when administered perorally. To be noted: po. Put shortly:
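Male Wistar HLA rats (300-400 g) with chronic electrodes implanted in the lateral posterior hypothalamus; only rats lever-pressing steadily at 50-100/min were used. Compound given po in 0.5% tragacanth. Self-stimulation counted for 10 min before and 2 h after dosing. ED50 is the dose giving ≥50% rate inhibition in 50% of rats (Litchfield-Wilcoxon).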

The test system of assay [21] is Mus musculus. Nature of the assay: Antiexploratory activity (EXPL) of mice determined by an antimex activity meter, when administered perorally. To be noted: po. The procedure, abridged: as §6
The subject of assay [22] is Mus musculus. The assay can be described thus: Antiexploratory activity (EXPL) of mice determined by an antimex activity meter, 50 mg/kg of dose was administered perorally. To be noted: route oral. Put shortly: as §6
In assay [23] the test system is Mus musculus. Nature of the assay: The homovanillic acid (HVA)levels in mouse brain at 50 mg/kg of dose. The procedure, abridged:
(§8)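 Male Std-ddY mice (20-25 g) dosed orally with compound in 0.5% aqueous tragacanth (solution or suspension). Brain homovanillic acid (HVA) determined by a published method. Brains from five mice per compound pooled for one determination.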

Assay [24] has as its system Canis familiaris. Nature of the assay: Inhibition of apomorphine induced emesis in dogs when administered perorally. As to conditions: Canis lupus familiaris, po. The procedure, abridged: as §1
Assay [25] relates to Mus musculus. Nature of the assay: The homovanillic acid (HVA)levels in mouse brain at 10 mg/kg of dose. The procedure, abridged: as §8
The test system of assay [26] is Mus musculus. The assay can be described thus: Antitreserpine activity(RES) of mice after peroral administration of 100 mg/kg of compound; Moderate inhibition (51-71%). To be noted: route oral.
For assay [27], the system named is Mus musculus. The assay can be described thus: Antitremorine activity(TRM) of mice after peroral administration of 100 mg/kg of compound; Moderate inhibition (51-71%). To be noted: route oral.
The test system of assay [28] is Mus musculus. Nature of the assay: Antimaximal electroshock seizure (MES) activity in mice after peroral administration of 100 mg/kg of compound; 4/5. As to conditions: route oral.
Assay [29] concerns Mus musculus. Nature of the assay: Antiexploratory activity (EXPL) of mice determined by an antimex activity meter, 100 mg/kg of dose was administered perorally; Potent inhibition. As to conditions: route oral.
The subject of assay [30] is Mus musculus. Nature of the assay: Antimaximal electroshock seizure (MES) activity in mice after peroral administration of 10 mg/kg of compound; 0/5. As to conditions: route oral.
Assay [31] deals with Mus musculus. Nature of the assay: Antiexploratory activity (EXPL) of mice determined by an antimex activity meter, 100 mg/kg of dose was administered perorally; Moderate inhibition (51-71%). To be noted: route oral.
Assay [32] has as its system Mus musculus. The assay can be described thus: Antireserpine activity (RES) of mice after peroral administration of 100 mg/kg of compound; Moderate inhibition (51-71%). To be noted: route oral.
The test system of assay [33] is Mus musculus. The assay can be described thus: Antitremorine activity(TRM) of mice after peroral administration of 100 mg/kg of compound; Slight inhibition (31-50%). To be noted: route oral.

A value given as a limit tells only on which side of the number the result lay.

By inhibition in vivo is commonly meant the percentage by which the read-out fell short of the control. Low values mean a weak effect, high ones a strong effect. Take `CCCN1CCN(C2=Nc3ccccc3CC=C2c2ccc(F)cc2)CC1.O=C(O)/C=C/C(=O)O`: the inhibition in vivo at 10 mg/kg in the assay with Mus musculus [1] is less than 30%; in the assay with Mus musculus [5] it was 18.5%. This compound had an inhibition in vivo at 1 mg/kg with Canis familiaris [2] of 100%. Besides, the results for the inhibition in vivo at 50 mg/kg in the assay with Mus musculus [3] and in the assay with Mus musculus [6] were 51% and 61.4%, respectively. In addition, the Control in the assay on Mus musculus [4] turned out to be 166%; in the assay with Mus musculus [7] it was 328%; in the assay with Mus musculus [8], 317%; with Mus musculus [9], 557%.
A word on the Inhibition: it is the drop in the measured response relative to a control, in per cent. A lower Inhibition goes with a weak effect. The compound `Cl.Cl.OCCN1CCN(C2=Nc3ccccc3CC=C2c2cccc(Cl)c2)CC1` came in with an inhibition in vivo at 50 mg/kg with Mus musculus [10] of less than 30%. Further, in the assay with Mus musculus [11], the Activity is 0. Besides, in the assay with Mus musculus [12], the Inhibition is 31%.
With `Cl.OC1CCN(C2=Nc3ccccc3CC=C2c2ccc(F)cc2)CC1`, the inhibition in vivo at 50 mg/kg with Mus musculus [13] and in the assay on Mus musculus [10] was less than 30% in each case. The same compound came in with an Activity in the assay with Mus musculus [11] of 0. For the same compound, the inhibition in vivo at 100 mg/kg in the assay on Mus musculus [14] is less than 30%.
The term ED50 denotes the dose at which the effect has come halfway, by size or by number of responders. Read a low ED50 as greater potency. On to `CN1CCN(C2=Nc3cc(Cl)ccc3Nc3ccccc32)CC1` [CLOZAPINE], for which the ED50 was more than 100 mg/kg in the assay on Mus musculus [15]; 9.68 mg/kg with Mus musculus [16]; 15.8 mg/kg in the assay on Mus musculus [18]; 77.1 mg/kg in the assay on Rattus norvegicus; 8.45 mg/kg in the assay on Mus musculus [21]; 12.6 mg/kg in the assay with Canis familiaris [24]. In the assay with Mus musculus [17], this compound came in with an inhibition in vivo at 10 mg/kg of 50.6%. For the same compound, the Control % at 10 mg/kg is 128% in the assay on Mus musculus [19] and 106% in the assay on Mus musculus [25]. For the same compound, the inhibition in vivo at 1 mg/kg with Canis familiaris [2] came out at 27.4%. Besides, the results for the Control % at 50 mg/kg with Mus musculus [20] and with Mus musculus [23] were 324% and 274%, respectively. The same compound registered an inhibition in vivo at 50 mg/kg in the assay on Mus musculus [22] of 87.8%.
As for `Clc1ccc(C2=CCc3ccccc3N=C2N2CCCCC2)cc1`, the inhibition in vivo at 50 mg/kg in the assay on Mus musculus [13] and in the assay on Mus musculus [10] was less than 30% each time. The compound further registered an Activity in the assay with Mus musculus [11] of 0. Further, the inhibition in vivo at 100 mg/kg with Mus musculus [14] is less than 30%.
For `COc1ccc2c(c1)CC=C(c1ccccc1)C(N1CCN(C)CC1)=N2.Cl.Cl`, the inhibition in vivo at 100 mg/kg is 51% in the assay on Mus musculus [26], 51% in the assay with Mus musculus [27] and more than 71% in the assay on Mus musculus [29]. In addition, the Activity with Mus musculus [28] is 4; with Mus musculus [30] it was 0. Moreover, in the assay on Mus musculus [1], the inhibition in vivo at 10 mg/kg was less than 30%.
In the case of `CN1CCN(C2=Nc3ccccc3CC=C2c2ccccc2Cl)CC1.Cl.Cl`, the Activity with Mus musculus [11] amounted to 0. Besides, the inhibition in vivo at 100 mg/kg worked out at 51% with Mus musculus [31], 51% in the assay on Mus musculus [32] and 31% in the assay with Mus musculus [33].

For the origin of these results see ChEMBL document CHEMBL1124216, “A novel class of potential central nervous system agents. 3-Phenyl-2-(1-piperazinyl)-5H-1-benzazepines” (1988).
